Experiment: Toxicity liver stage against HepG2, at 10uM
Type: cell-based
Parameters: test concentration 10 uM, cell line HepG2-A16-CD81EGFP
Settings: human, HepG2-A16-CD81EGFP cells; read-out: INHIBITION
Procedure, shortened: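 Uninfected HepG2-A16-CD81EGFP cells, 3 × 10^3 per well, 1536-well, plated on prespotted compound at 10 μM final, parasite-free screening media added to match infected plates; puromycin 10 μM positive, DMSO 0.5% negative; run in parallel with 48 h PbLuc assay at 37 °C, 5% CO2; viability by CellTiter-Glo luminescence, normalized to controls.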

Going from `CN(Cc1ccccc1O)CC1CCCN(CCc2ccc(Cl)cc2)C1` (centres undefined) to `CNc1cc(C2CCCN2Cc2ccccc2OCC(=O)O)ccn1` (centres undefined), the cytotoxicity at 10 µM rises from -10.1% to -0.645%.

Compared with `CC[C@H]1CN2CC[C@H]1C[C@@H]2CNCc1ccc(OC(F)(F)F)cc1`, `N#Cc1ccc(OCC(O)CN2CCC(Cn3cccn3)CC2)cc1` (centres undefined) is higher in cytotoxicity at 10 µM: -0.785% for the first, -0.775% for the second.

Going from `COc1ccc(-n2ncc3c2NC(=O)CSC3C(C)C)cc1` (centres undefined) to `CC(C)(C)n1ncc2c1NC(=O)CC2c1ccccc1` (centres undefined), the cytotoxicity at 10 µM rises from 17.4% to 19.2%.

Compared with `O=c1ccc(-n2cccn2)nn1CCNS(=O)(=O)c1ccc(F)c(Cl)c1`, `CC(CC(=O)NS(=O)(=O)c1ccc2c(c1)OCCO2)c1ccc(F)cc1` (centres undefined) is lower in cytotoxicity at 10 µM: 1.48% for the first, -31.6% for the second.

Compared with `Cn1cc(C(=O)N2CC[C@@H]3[C@@H]2CCN3c2ccccn2)cn1`, `Cn1c(Cn2ccnc2)nnc1C1CCN(C(=O)c2ccccn2)CC1` is lower in cytotoxicity at 10 µM: -0.0807% for the first, -104% for the second.

First: COC(=O)CCC(=O)N1CCC2(CN(Cc3ccccc3)C2)C1
Second: Cc1nc(C)n(C2CCCN(C(=O)COCc3ccccc3)C2)n1 (centres undefined)
The cytotoxicity at 10 µM of the first is higher: 12.3% for the first, -11% for the second.

Compared with `O=C([C@H]1C[C@H]2OCC[C@H]2N(Cc2ccncc2)C1)N1CCCCO1`, `O=C(C1CC1)N1CCN(Cc2ccncc2)c2ncccc2C1` is higher in cytotoxicity at 10 µM: -9.01% for the first, -3.88% for the second.

Compared with `CN(C)C(=O)C1(CCCc2ccccn2)CCN1Cc1nccn1C` (centres undefined), `CC(C)N1CCOCC2(CN(Cc3ccccn3)CCO2)C1` (centres undefined) is lower in cytotoxicity at 10 µM: 8.08% for the first, 6.46% for the second.

Going from `Cc1nc(C(=O)N2CCCC(c3ccc4sc(N)nc4n3)C2)co1` (centres undefined) to `Cc1csc(C2CCCN(C(=O)c3ccc(=O)n(C)n3)C2)n1` (centres undefined), the cytotoxicity at 10 µM rises from -11.9% to 6.76%.

Going from `Cn1cc(C(=O)N2CCCC(CN3CCCC3=O)C2)cn1` (centres undefined) to `COCCN1CCCc2sc(C(=O)N3CCCN(C)CC3)nc21`, the cytotoxicity at 10 µM rises from -12.6% to 0.534%.

First: CC(C)c1nnc(CN(C)Cc2ccccc2-c2ccccc2)o1
Second: Cc1cc(C[C@@H]2CCC[C@H]2NCc2c[nH]nc2-c2ccccc2)on1
The cytotoxicity at 10 µM of the first is higher: 5.98% for the first, -14% for the second.

Compared with `O=C(O)CCc1ccc(S(=O)(=O)Nc2cnn(CC3CC3)c2)cc1`, `O=C(c1cc[nH]n1)N(Cc1cccc(O)c1)CC1CC1` is higher in cytotoxicity at 10 µM: -8.35% for the first, 8.27% for the second.

Compared with `O=C(Nc1ccc(-c2ccccc2)cn1)C1CCCN1C(=O)C1CC1` (centres undefined), `Cc1cccc(-c2c[nH]c(C3CCCN3C(=O)C3CCOCC3)n2)c1` (centres undefined) is higher in cytotoxicity at 10 µM: -1.6% for the first, 1.92% for the second.

First: CN1CCOC(CNCc2nc(-c3ccco3)no2)C1 (centres undefined)
Second: Cc1nc(CN2CCCC(N(C)Cc3cnn(C)c3)C2)no1 (centres undefined)
The cytotoxicity at 10 µM of the first is higher: 3.54% for the first, -7.72% for the second.

Going from `CC(NCCCn1cccn1)c1ccc(N2CCCS2(=O)=O)cc1` (centres undefined) to `Cc1ccc(C)n1-c1c(C(=O)NCC(C)Cn2cccn2)cnn1C` (centres undefined), the cytotoxicity at 10 µM rises from -0.828% to 13.8%.

First: CC(C)(NCc1ccc(C#N)cc1)c1ccc2c(c1)OCO2
Second: COc1cccc(CNC(C)C)c1OCc1ccc(C)cc1
The cytotoxicity at 10 µM of the first is higher: 2.3% for the first, 0.438% for the second.

First: CCOCCCC(=O)Nc1ccc(OCc2noc(C3CC3)n2)cc1
Second: COCCOCC(=O)Nc1cccc(CN(C)C(C)=O)c1
The cytotoxicity at 10 µM of the first is higher: 44.4% for the first, -126% for the second.

Going from `Nc1cc2c(nn1)CCN(C(=O)Cc1ccc3c(c1)CCO3)C2` to `O=C(NCc1nnc2n1CCCC2)N1CCc2sccc2C1`, the cytotoxicity at 10 µM falls from 5.52% to -9.78%.

Compared with `Cc1nn(C)c2ncc(S(=O)(=O)N3CCN4CCCC4C3)cc12` (centres undefined), `Cc1cccc(S(=O)(=O)N2C[C@@H]3C[C@H](C(=O)NC4CCC4)[C@H](C2)O3)c1` is lower in cytotoxicity at 10 µM: 2.6% for the first, -1.74% for the second.

First: COCC(=O)N1CCN(Cc2nnc(C(C)(C)C)o2)CC1
Second: CCn1ccnc1CN1CCN(CC(=O)NC(C)(C#N)C2CC2)CC1 (centres undefined)
The cytotoxicity at 10 µM of the first is higher: 7.66% for the first, -8.24% for the second.

Going from `Cn1cnc2c1CCN(CC(=O)N(Cc1ccsc1)C1CC1)C2` to `CN(Cc1ccsc1)C(=O)CN1CCOC(Cn2cncn2)C1` (centres undefined), the cytotoxicity at 10 µM falls from -0.157% to -1.14%.

Compared with `C1CCC(NCCN2CCOCC2)C1`, `O=C(c1ccco1)N1CCc2ncc(CN3CCOCC3)n2CC1` is higher in cytotoxicity at 10 µM: -145% for the first, -78.7% for the second.

Going from `CCC(C)NC(=O)c1ccc(NC(=O)CCCn2cncn2)c(C)c1` (centres undefined) to `CC(C)CN1Cc2c(C(=O)N(C)C)ncn2-c2ccccc2S1(=O)=O`, the cytotoxicity at 10 µM rises from -10.7% to 3.63%.

First: CN1CC(NC(=O)CCOc2cccc(Cl)c2)CC1=O (centres undefined)
Second: NC(=O)C1CCN(C(=O)NCCOc2ccc3c(c2)CCC3)CC1
The cytotoxicity at 10 µM of the first is higher: -5.4% for the first, -7.07% for the second.

Compared with `O=C(NCC(=O)N1CCCCC1)c1ccc(Cl)cc1I`, `O=C1CCCCCN1Cc1ncnn1Cc1c(F)cccc1Cl` is higher in cytotoxicity at 10 µM: -11.5% for the first, 2.14% for the second.

Going from `Cc1nn(CC(=O)N2CCN(c3ccncc3)CC2)c(C)c1Cl` to `O=C(O)[C@@H]1CN(C(=O)CN2Cc3ccccc3C2)C[C@H]1c1ccncc1`, the cytotoxicity at 10 µM rises from -17.8% to 4.85%.

First: CCN1CC2(CCC1=O)CCN(c1ccc(C(C)=O)cn1)CC2
Second: CN(C)CCN1C(=O)CCCC12CCCN(C(=O)c1ccncc1)C2 (centres undefined)
The cytotoxicity at 10 µM of the first is lower: -8.63% for the first, -1.31% for the second.

Going from `COc1nc2c(cc1C(=O)N(C)Cc1n[nH]c3c1CCCC3)CCC2` to `Cc1ncoc1C(=O)N1CCc2[nH]nc(-c3ccc4c(c3)OCO4)c2C1`, the cytotoxicity at 10 µM falls from -1.89% to -143%.

Compared with `O=C(O)c1cccc(CC2CCN(c3cnccn3)CC2)c1`, `CCCc1cc(N2CCC(Cc3cccc(C(N)=O)c3)C2)nc(C)n1` (centres undefined) is higher in cytotoxicity at 10 µM: -121% for the first, -1.62% for the second.

Compared with `Cc1ccc(-c2cnnc(N3CCCC3c3nonc3C)n2)o1` (centres undefined), `Cc1nc(C)n(C2CCCN(C(=O)c3ccc(CN(C)C)cc3)C2)n1` (centres undefined) is lower in cytotoxicity at 10 µM: 5.46% for the first, -1.6% for the second.

Compared with `CCCOc1ccc2ccccc2c1CN1CC[C@@]2(O)CCNC[C@H]2C1`, `COCCN(CCc1ccccc1)Cc1nc2c(cnn2C)c(=O)[nH]1` is higher in cytotoxicity at 10 µM: -148% for the first, -7.57% for the second.

First: CSCc1noc(CNC(=O)c2cc(C)c(C)[nH]c2=O)n1
Second: CCN(CC)C1COc2c(cc(Br)c(C)c2Br)C1=O (centres undefined)
The cytotoxicity at 10 µM of the first is lower: 0.355% for the first, 5.77% for the second.

First: CC(=O)N1CCN(C(=O)c2cc(C(C)C)no2)[C@H]2CS(=O)(=O)C[C@H]21
Second: CCS(=O)(=O)N1CC[C@@H]2[C@H](CC1)N(Cc1cccnc1)CCS2(=O)=O
The cytotoxicity at 10 µM of the first is lower: -7.8% for the first, -3.12% for the second.

Going from `CSc1ccc(-c2nc(CN3CCC(NC(C)=O)CC3)c(C)o2)cc1` to `Cn1ccnc1C(=O)N1CCC(Cn2cc(-c3ccsc3)nn2)CC1`, the cytotoxicity at 10 µM falls from -2.76% to -6.46%.

Going from `Cc1nn(C)c2nc(-c3ccccn3)nc(NCCCOC(C)C)c12` to `CN(CCn1ccc2ccccc21)C(=O)Cc1n[nH]c(=O)[nH]1`, the cytotoxicity at 10 µM falls from 1.5% to -16.4%.

First: Cc1nnc2n1CCN(C(=O)c1cc(Br)c[nH]1)C2
Second: CN(Cc1ccc(Cl)s1)C(=O)NCc1nnc2n1CCC2
The cytotoxicity at 10 µM of the first is lower: -10.7% for the first, -5.36% for the second.

First: Cn1cc(CN2CCc3ncnc(N4CCOCC4)c3CC2)cn1
Second: c1cncc(CN2Cc3nccn3CC(Cn3cncn3)C2)c1 (centres undefined)
The cytotoxicity at 10 µM of the first is higher: -3.46% for the first, -136% for the second.

Going from `O=C(C1CCC1)N1C[C@@H](c2ccsc2)[C@@H]2CN(C3CCCC3)CC[C@@H]21` to `CN(C)C[C@H]1OC[C@@H]2CN(C(=O)NCc3cccnc3)CC[C@@H]21`, the cytotoxicity at 10 µM rises from -1.51% to 3.86%.

Compared with `Cc1nc(CN2C[C@@H]3CN(c4ncc(F)cn4)C[C@@H]3C2=O)cs1`, `COCC1CN(S(=O)(=O)N(C)C)Cc2ncn(CC3CC3)c21` (centres undefined) is higher in cytotoxicity at 10 µM: -0.673% for the first, 8.77% for the second.

Work on `CCS(=O)(=O)N1CCC2(CC1)COC(COc1cccnc1)C2` (centres undefined) yielded a cytotoxicity at 10 µM of 10.6%.

Source: ChEMBL document CHEMBL4513216, “Probing the Open Global Health Chemical Diversity Library for Multistage-Active Starting Points for Next-Generation Antimalarials” (ACS Infect Dis, 2020)
